Laboratory results reported in ChEMBL document CHEMBL1144718, “Novel 3-aroylpyrazolo[5,1-c][1,2,4]benzotriazine 5-oxides 8-substituted, ligands at GABAA/benzodiazepine receptor complex: synthesis, pharmacological and molecular modeling studies” (Bioorg Med Chem, 2008).
Active and inactive are the calls of the source. The rule behind the calls is not given here.

What was measured:
[1] = Displacement of [3H]flumazenil from GABAA/BzR complex in bovine cerebral cortex membrane; type: cell membranes, Bos taurus
How it was run: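 Bovine cerebral cortex membranes in 50 mM Tris-citrate pH 7.4 incubated with [3H]Ro15-1788 (1–2 nM) for 1 h at 4 °C to equilibrium; nonspecific binding with 10^-5 M diazepam; DMSO ≤1%. Ki from ≥6 concentrations (10^-9–10^-5 M) by curve fitting and Cheng–Prusoff; percent inhibition at 10 µM; five determinations, triplicate.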

Mus musculus [2] = assay: Effect on motor coordination in CD1 Albino mouse assessed as number of falls in 30 secs at 3 mg/kg, po after 30 mins by rotarod test; type: functional
How it was run: (§1)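 Rota-rod at 16 rpm in male CD-1 mice after po dosing in 1% CMC; number of falls in 30 s counted at 15, 30, 45 and 60 min post-administration.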

Mus musculus [3] = assay: Effect on motor coordination in CD1 Albino mouse assessed as number of falls in 30 secs at 10 mg/kg, po after 30 mins by rotarod test relative to control; type: functional; how it was run: as §1
Mus musculus [4] = assay: Effect on motor coordination in CD1 Albino mouse assessed as number of falls in 30 secs at 30 mg/kg, po after 30 mins by rotarod test relative to control; type: functional; how it was run: as §1
Mus musculus [5] = assay: Anticonvulsant activity against pentylenetetrazole-induced seizure in CD1 Albino mouse assessed as shock latency at 3 mg/kg, po after 30 mins; type: functional
How it was run: (§2)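 Male CD-1 mice (22–24 g), compound suspended in 1% CMC (sonicated) given po in 10 ml/kg; 30 min later PTZ 90 mg/kg sc (in saline). Latency (s) to shock and to convulsions recorded; clonic generalized convulsions counted over 30 min.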

Mus musculus [6] = assay: Anticonvulsant activity against pentylenetetrazole-induced seizure in CD1 Albino mouse assessed as shock latency at 10 mg/kg, po after 30 mins; type: functional; how it was run: as §2
Mus musculus [7] = assay: Anticonvulsant activity against pentylenetetrazole-induced seizure in CD1 Albino mouse assessed as shock latency at 30 mg/kg, po after 30 mins; type: functional; how it was run: as §2
Mus musculus [8] = assay: Sedative activity in CD1 albino mouse assessed as reduction of curiosity at 3 mg/kg, po after 30 mins by hole-board test; type: functional, organism-based; parameters: dose 3 mg/kg
How it was run: (§3)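 Hole-board: male CD-1 mice given compound po (1% CMC) and placed individually on the board 30 min later, free to explore panel and holes for 5 min; spontaneous motility and exploration (panel and hole movements) scored.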

Mus musculus [9] = assay: Sedative activity in CD1 albino mouse assessed as reduction of curiosity at 30 mg/kg, po after 30 mins by hole-board test; type: functional, organism-based; parameters: dose 30 mg/kg; how it was run: as §3
Mus musculus [10] = assay: Anxiolytic effect in CD1 albino mouse at 10 mg/kg, po after 30 mins by light-dark box test; type: functional, organism-based; parameters: dose 10 mg/kg
How it was run: (§4)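 Male CD-1 mice (22–24 g); test agent po in 1% CMC, 30 min before a light/dark box session; time (s) spent in the illuminated compartment measured. Means ± SEM of 14–21 mice.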

Mus musculus [11] = assay: Anxiolytic effect in CD1 albino mouse at 30 mg/kg, po after 30 mins by light-dark box test; type: functional, organism-based; parameters: dose 30 mg/kg; how it was run: as §4
Mus musculus [12] = assay: Increase in learning and memory performance in CD1 albino mouse at 10 mg/kg, po after 24 hrs by passive avoidance test; type: functional, organism-based; parameters: dose 10 mg/kg
How it was run: (§5)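 Passive avoidance in male CD-1 mice treated po 30 min before training; retention tested 24 h later. Latency to enter the dark compartment measured, maximum 60 s (training) and 180 s (retention). Means ± SEM of 15–18 mice.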

Mus musculus [13] = assay: Increase in learning and memory performance in CD1 albino mouse at 30 mg/kg, po after 24 hrs by passive avoidance test; type: functional, organism-based; parameters: dose 30 mg/kg; how it was run: as §5
Mus musculus [14] = assay: Effect on ethanol-induced sleeping time in CD1 Albino mouse assessed as increase in duration of loss of righting reflex at 3 mg/kg, po after 30 mins; type: functional, organism-based; parameters: dose 3 mg/kg
How it was run: (§6)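 Male CD-1 mice dosed po (1% CMC suspension); ethanol 4 g/kg ip given 30 min after the compound. Sleep time taken as duration of loss of righting reflex, end-point 150 min.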

Mus musculus [15] = assay: Effect on ethanol-induced sleeping time in CD1 Albino mouse assessed as increase in duration of loss of righting reflex at 10 mg/kg, po after 30 mins; type: functional, organism-based; parameters: dose 10 mg/kg; how it was run: as §6
Mus musculus [16] = assay: Effect on ethanol-induced sleeping time in CD1 Albino mouse assessed as increase in duration of loss of righting reflex at 30 mg/kg, po after 30 mins; type: functional, organism-based; parameters: dose 30 mg/kg; how it was run: as §6
Mus musculus [17] = assay: Anticonvulsant activity against pentylenetetrazole-induced seizure in CD1 Albino mouse assessed as convulsant latency at 3 mg/kg, po after 30 mins; type: functional; how it was run: as §2
Mus musculus [18] = assay: Anticonvulsant activity against pentylenetetrazole-induced seizure in CD1 Albino mouse assessed as convulsant latency at 10 mg/kg, po after 30 mins; type: functional; how it was run: as §2
Mus musculus [19] = assay: Anticonvulsant activity against pentylenetetrazole-induced seizure in CD1 Albino mouse assessed as convulsant latency at 30 mg/kg, po after 30 mins; type: functional; how it was run: as §2

Question: Which Ki [1] does the source give for `O=C(c1ccco1)c1cnn2c1n[n+]([O-])c1ccc(Cl)cc12` here?
Answer: 72 nM

Question: For `CC(=O)c1cnn2c1n[n+]([O-])c1ccc(Oc3ccccc3)cc12`, which Ki [1] is on record?
Answer: 53 nM

Question: Which Ki [1] does the source give for `CCOc1ccc2c(c1)n1ncc(C(=O)c3cccnc3)c1n[n+]2[O-]` here?
Answer: 2000 nM

Question: Which Ki [1] does the source give for `O=C(c1cccs1)c1cnn2c1n[n+]([O-])c1ccc(Oc3ccccc3)cc12` here?
Answer: 8.9 nM

Question: What about the Activity (Mus musculus [2]) of the same molecule?
Answer: 0.8 count

Question: And the Activity (Mus musculus [3])?
Answer: 1.6 count

Question: And the Activity (Mus musculus [4])?
Answer: 2 count

Question: And the Activity (Mus musculus [5])?
Answer: 224.5 s

Question: And the Activity (Mus musculus [6])?
Answer: 279.7 s

Question: And the Activity (Mus musculus [7])?
Answer: 614.1 s

Question: What about the Activity (Mus musculus [8]) of the same molecule?
Answer: Active

Question: And the Activity (Mus musculus [9])?
Answer: Active

Question: And the Activity (Mus musculus [10])?
Answer: Active

Question: And the Activity (Mus musculus [11])?
Answer: Active

Question: What about the Activity (Mus musculus [12]) of the same molecule?
Answer: Active

Question: What about the Activity (Mus musculus [13]) of the same molecule?
Answer: Active

Question: And the Activity (Mus musculus [14])?
Answer: Active

Question: And the Activity (Mus musculus [15])?
Answer: Active

Question: What about the Activity (Mus musculus [16]) of the same molecule?
Answer: Active

Question: What about the Activity (Mus musculus [17]) of the same molecule?
Answer: 460.3 s

Question: And the Activity (Mus musculus [18])?
Answer: 542.6 s

Question: What about the Activity (Mus musculus [19]) of the same molecule?
Answer: 766.6 s

Question: For `COc1ccc(C(=O)c2cnn3c2n[n+]([O-])c2ccc(Cl)cc23)cc1`, which Ki [1] is on record?
Answer: 1240 nM

Question: With `CCOc1ccc2c(c1)n1ncc(C(C)=O)c1n[n+]2[O-]` as the molecule, how does the Ki [1] read?
Answer: 902 nM

Question: Which Ki [1] does the source give for `Cn1cccc1C(=O)c1cnn2c1n[n+]([O-])c1ccc(Cl)cc12` here?
Answer: 5200 nM

Question: With `CC(=O)c1cnn2c1n[n+]([O-])c1ccc(Cl)cc12` as the molecule, how does the Ki [1] read?
Answer: 551 nM

Question: Which results are given for `CCOc1ccc2c(c1)n1ncc(C(=O)c3ccco3)c1n[n+]2[O-]`?
Answer: Ki [1]: 28 nM; Activity (Mus musculus [2]): 0.6 count; Activity (Mus musculus [3]): 0.8 count; Activity (Mus musculus [4]): 0.6 count; Activity (Mus musculus [8]): Active; Activity (Mus musculus [9]): Active; Activity (Mus musculus [17]): 328.5 s; Activity (Mus musculus [18]): 488.2 s

Question: Which Ki [1] does the source give for `O=C(c1ccccc1)c1cnn2c1n[n+]([O-])c1ccc(Cl)cc12` here?
Answer: 3490 nM

Question: For `O=C(c1cccs1)c1cnn2c1nnc1ccc(Oc3ccccc3)cc12`, which Ki [1] is on record?
Answer: 14.7 nM

Question: For `O=C(c1cccnc1)c1cnn2c1n[n+]([O-])c1ccc(Cl)cc12`, which Ki [1] is on record?
Answer: 2400 nM

Question: For `O=C(c1ccco1)c1cnn2c1n[n+]([O-])c1ccc(OCc3ccccc3)cc12`, which Ki [1] is on record?
Answer: 1.4 nM

Question: For `COc1ccccc1C(=O)c1cnn2c1n[n+]([O-])c1ccc(Cl)cc12`, which Ki [1] is on record?
Answer: 4200 nM

Question: With `CCOc1ccc2c(c1)n1ncc(C(=O)c3cccs3)c1n[n+]2[O-]` as the molecule, how does the Ki [1] read?
Answer: 45 nM
